The results in this text go back to ChEMBL document CHEMBL3352365, “Formononetin attenuates osteoclastogenesis via suppressing the RANKL-induced activation of NF-κB, c-Fos, and nuclear factor of activated T-cells cytoplasmic 1 signaling pathway” (J Nat Prod, 2014).

The test system of data set [1] is BMMC. As to the kind of experiment: Inhibition of RANKL/M-CSF-stimulated osteoclastogenesis in ICR mouse BMMC assessed as reduction in TRAP positive multinucleated cells at 1 to 10 uM incubated for 7 days by light microscopy. The class given is functional. In short, it runs like this: (§1)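 BMMs from 6-week-old ICR mouse femurs/tibiae (M-CSF expanded; 5 × 10^5 cells/well) stimulated with RANKL 100 ng/mL for 1 h, then treated (1, 5, 10 μM) with M-CSF 30 ng/mL for 7 days. Fixed and TRAP-stained; TRAP+ cells with ≥3 nuclei counted by light microscopy. Mean ± SEM, two experiments.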

Data set [2] in a line: Inhibition of RANKL/M-CSF-stimulated osteoclastogenesis in ICR mouse BMMC assessed as reduction in TRAP positive multinucleated cells at 1 to 10 uM incubated for 7 days by light microscopy relative to untreated control. The class given is functional. In short, it runs like this: as §1
The nature of data set [3]: Toxicity against ICR mouse BMMC assessed as reduction in cell viability up to 100 uM after 72 hrs by WST8 assay. In short, it runs like this: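 BMMs cultured with RANKL (100 ng/mL) and test compound at 0, 1, 5, 10 and 100 μM for 72 h. Viability read by WST-8 (CCK-8) assay.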
On the technique in general: Tetrazolium assays rely on reduction of a dye to a coloured formazan, in cell work by metabolically active cells.

Data set [4] has as its system BMMC. As to the kind of experiment: Inhibition of RANKL protein expression in ICR mouse BMMC co-cultured with primary osteoblasts at 1 to 10 uM incubated for 48 hrs by ELISA method. The format is functional. In short, it runs like this: (§2)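 Coculture of BMMs (3 × 10^5 cells/well) with calvarial osteoblasts from 1-day-old mice (2.5 × 10^4 cells/well). Cells prestimulated with RANKL 100 ng/mL for 1 h, then treated for 48 h with M-CSF 30 ng/mL present. RANKL measured in cell lysate and OPG in culture medium, both by ELISA. Mean ± SEM of two independent experiments; Student's t test.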
(ELISA stands for enzyme-linked immunosorbent assay.)

The nature of data set [5]: Inhibition of RANKL protein expression in ICR mouse BMMC co-cultured with primary osteoblasts at 1 to 10 uM incubated for 48 hrs by ELISA method relative to untreated control. The format is functional. In short, it runs like this: as §2
For another data set, the system named is Osteoblast. As to the kind of experiment: Increase in OPG protein expression in RANKL-stimulated mouse primary osteoblasts co-cultured with ICR mouse BMMC at 1 to 10 uM incubated for 48 hrs by ELISA method relative to untreated control. The class given is functional. In short, it runs like this:
as §2

The nature of data set [6]: (§3) Inhibition of RANKL/M-CSF-stimulated TNFalpha protein expression in ICR mouse BMMC at 1 to 10 uM incubated for 48 hrs by ELISA method relative to untreated control. The class given is functional. In short, it runs like this: (§4)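 BMMs (3 × 10^5 cells/well) prestimulated with RANKL 100 ng/mL for 1 h, then treated (1, 5, 10 μM) with M-CSF 30 ng/mL. Cytokines and chemokines in culture medium measured by ELISA. Methods give 7 days of treatment; legend gives 48 h. Mean ± SEM of two independent experiments; Student's t test.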

The subject of data set [7] is BMMC. Described as §3. The format is functional. In short, it runs like this:
as §4

Data set [8] can be described thus: (§5) Inhibition of RANKL/M-CSF-stimulated IL-1beta protein expression in ICR mouse BMMC at 1 to 10 uM incubated for 48 hrs by ELISA method relative to untreated control. The class given is functional. In short, it runs like this: as §4
For data set [9], the system named is BMMC. Described as §5. The class given is functional. In short, it runs like this:
as §4

Data set [10] in a line: (§6) Inhibition of RANKL/M-CSF-stimulated IL-6 protein expression in ICR mouse BMMC at 1 to 10 uM incubated for 48 hrs by ELISA method relative to untreated control. The format is functional. In short, it runs like this: as §4
Data set [11] relates to BMMC. The data set is described as §6. The format is functional. In short, it runs like this:
as §4

Data set [12] in a line: (§7) Inhibition of RANKL/M-CSF-stimulated MCP1 protein expression in ICR mouse BMMC at 1 to 10 uM incubated for 48 hrs by ELISA method relative to untreated control. The class given is functional. In short, it runs like this: as §4
The test system of data set [13] is BMMC. The description is as §7. The class given is functional. In short, it runs like this: as §4
Data set [14] can be described thus: (§8) Inhibition of RANKL/M-CSF-stimulated RANTES protein expression in ICR mouse BMMC at 1 to 10 uM incubated for 48 hrs by ELISA method relative to untreated control. The format is functional. In short, it runs like this: as §4
Data set [15] concerns BMMC. The data set is described as §8. The class given is functional. In short, it runs like this: as §4
Data set [16] in a line: (§9) Inhibition of RANKL/M-CSF-stimulated MIP-1alpha protein expression in ICR mouse BMMC at 1 to 10 uM incubated for 48 hrs by ELISA method relative to untreated control. The class given is functional. In short, it runs like this:
as §4

Data set [17] relates to BMMC. Described as §9. The format is functional. In short, it runs like this:
as §4

Data set [18] deals with Transcription factor p65 (Mus musculus) (UniProt Q04207). Nature of the data set: Inhibition of RANKL-stimulated NFkappaB p65 phosphorylation in ICR mouse BMMC at 1 to 10 uM incubated for 4 hrs by Western blotting method. (In general: In western blotting, separated proteins are transferred to a membrane and probed.)
The target of data set [19] is T1, Tumor necrosis factor ligand superfamily member 11 (Mus musculus) (UniProt O35235).
T1 sequence (whole entry): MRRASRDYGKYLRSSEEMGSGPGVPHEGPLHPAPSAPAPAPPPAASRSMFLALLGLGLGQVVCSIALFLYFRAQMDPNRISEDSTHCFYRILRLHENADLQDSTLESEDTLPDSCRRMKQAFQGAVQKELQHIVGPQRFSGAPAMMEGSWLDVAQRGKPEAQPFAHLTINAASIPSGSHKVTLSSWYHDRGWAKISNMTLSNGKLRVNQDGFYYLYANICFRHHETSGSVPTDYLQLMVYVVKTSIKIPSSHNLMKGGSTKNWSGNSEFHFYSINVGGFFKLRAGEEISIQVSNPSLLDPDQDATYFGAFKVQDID
Nature of the data set: Inhibition of RANKL-stimulated IkappaBalpha degradation in ICR mouse BMMC at 1 to 10 uM incubated for 4 hrs by Western blotting method.

Data set [20] concerns the target T2, Nuclear factor NF-kappa-B complex (Homo sapiens) (UniProt Q00653+P19838+Q04206). As to the kind of experiment: Inhibition of RANKL-stimulated NFkappaB (unknown origin) expressed in ICR mouse BMMC assessed as reduction in transcriptional activity at 1 to 10 uM incubated for 12 hrs by SEAP based reporter gene assay relative to untreated control. In short, it runs like this: (§10)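 BMMs (5 × 10^5 cells/well) stimulated with RANKL 100 ng/mL for 1 h, then transfected (Lipofectamine 2000) with 300 ng pNF-κB-SEAP-NPT (four NF-κB sites) or control SEAP-NPT. After 24 h, treated (0, 1, 5, 10 μM) for 12 h at 37 °C with M-CSF and RANKL. Supernatant SEAP fluorescence read at ex 360/em 449 nm, given as % of control. Two experiments.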

Data set [21] deals with T2, Nuclear factor NF-kappa-B complex (Homo sapiens). Nature of the data set: Inhibition of RANKL-stimulated NFkappaB (unknown origin) expressed in ICR mouse BMMC assessed as reduction in transcriptional activity at 1 to 10 uM incubated for 12 hrs by SEAP based reporter gene assay. In short, it runs like this:
as §10

For data set [22], the target named is T1, Tumor necrosis factor ligand superfamily member 11 (Mus musculus). As to the kind of experiment: Inhibition of RANKL-induced c-FOS mRNA expression in ICR mouse BMMC at 5 uM incubated for 12 hrs by qRT-PCR method. The format is functional. In short, it runs like this: (§11)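 BMMs stimulated with RANKL (100 ng/mL) for 12 h, then treated at the indicated times and concentrations. c-Fos and NFATc1 mRNA quantified by real-time PCR.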

In data set [23] the target is RAC-alpha serine/threonine-protein kinase (Mus musculus) (UniProt P31750). As to the kind of experiment: Inhibition of RANKL-stimulated AKT phosphorylation in ICR mouse BMMC at 1 to 10 uM incubated for 12 hrs by Western blotting method. In short, it runs like this:
(§12)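 BMMs stimulated with RANKL (100 ng/mL) for 1 h, then treated for 12 h. Whole-cell lysates run on 10% SDS-PAGE and probed (1:1000) for phospho- and total AKT, ERK, JNK and p38, with ECL detection. Blots representative of at least two experiments.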

The target of data set [24] is T1, Tumor necrosis factor ligand superfamily member 11 (Mus musculus). Nature of the data set: Inhibition of RANKL-stimulated ERK phosphorylation in ICR mouse BMMC at 1 to 10 uM incubated for 12 hrs by Western blotting method. In short, it runs like this: as §12
Data set [25] has the same target. Nature of the data set: Inhibition of RANKL-stimulated JNK phosphorylation in ICR mouse BMMC at 1 to 10 uM incubated for 12 hrs by Western blotting method. In short, it runs like this:
as §12

The target of data set [26] is MAP kinase p38 (Mus musculus) (UniProt P47811+O08911+Q9WUI1+Q9Z1B7). Nature of the data set: Inhibition of RANKL-stimulated p38 phosphorylation in ICR mouse BMMC at 1 to 10 uM incubated for 12 hrs by Western blotting method. The class given is protein assay. In short, it runs like this: as §12
The target in data set [27] is T1, Tumor necrosis factor ligand superfamily member 11 (Mus musculus). As to the kind of experiment: Inhibition of RANKL-induced NFATc1 mRNA expression in ICR mouse BMMC at 5 uM incubated for 12 hrs by qRT-PCR method. The format is functional. In short, it runs like this:
as §11

The target is the same in data set [28]. Nature of the data set: Inhibition of RANKL-induced c-FOS protein expression in ICR mouse BMMC at 1 to 10 uM incubated for 12 hrs by Western blotting method. The class given is functional. In short, it runs like this: (§13)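 BMMs prestimulated with RANKL 100 ng/mL for 12 h, then treated at the indicated times and concentrations. Whole-cell lysates (20 μg/lane) run on 10% SDS-PAGE and blotted to nitrocellulose. Probed with anti-c-Fos and anti-NFATc1 (1:1000), β-actin as internal control, ECL detection.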

Data set [29] has the same target. As to the kind of experiment: Inhibition of RANKL-induced NFATc1 protein expression in ICR mouse BMMC at 1 to 10 uM incubated for 12 hrs by Western blotting method. The format is functional. In short, it runs like this:
as §13

For data set [30] the target is unchanged. As to the kind of experiment: Inhibition of RANKL-stimulated JNK in ICR mouse BMMC assessed as reduction in c-Jun phosphorylation at 1 to 20 uM incubated for 12 hrs by Western blotting method.
Data set [31] shares this target. Nature of the data set: Inhibition of RANKL-induced c-FOS protein expression in ICR mouse BMMC at 1 to 20 uM incubated for 12 hrs by Western blotting method. The class given is functional.
Data set [32] shares this target. Nature of the data set: Inhibition of RANKL-induced NFATc1 protein expression in ICR mouse BMMC at 1 to 20 uM incubated for 12 hrs by Western blotting method. The format is functional.
Data set [33] has as its system BMMC. Nature of the data set: Inhibition of RANKL/M-CSF-stimulated osteoclastogenesis in ICR mouse BMMC assessed as reduction in TRAP positive multinucleated cells at 1 to 20 uM incubated for 7 days by light microscopy. The format is functional. In short, it runs like this:
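JNK inhibitor SP600125 used as reference. For blots, BMMs were incubated with RANKL 100 ng/mL for 12 h, then SP600125 for 4 h; lysates probed for phospho-c-Jun, c-Jun, c-Fos and NFATc1, with β-actin as control. For TRAP counts, BMMs were given RANKL 1 h, then SP600125 (1, 10, 20 μM) with M-CSF 30 ng/mL.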

Structures are written as SMILES. The source made the active and inactive calls. The rule behind the calls is not given here.

T2 sequence (P19838 whole entry, looked up): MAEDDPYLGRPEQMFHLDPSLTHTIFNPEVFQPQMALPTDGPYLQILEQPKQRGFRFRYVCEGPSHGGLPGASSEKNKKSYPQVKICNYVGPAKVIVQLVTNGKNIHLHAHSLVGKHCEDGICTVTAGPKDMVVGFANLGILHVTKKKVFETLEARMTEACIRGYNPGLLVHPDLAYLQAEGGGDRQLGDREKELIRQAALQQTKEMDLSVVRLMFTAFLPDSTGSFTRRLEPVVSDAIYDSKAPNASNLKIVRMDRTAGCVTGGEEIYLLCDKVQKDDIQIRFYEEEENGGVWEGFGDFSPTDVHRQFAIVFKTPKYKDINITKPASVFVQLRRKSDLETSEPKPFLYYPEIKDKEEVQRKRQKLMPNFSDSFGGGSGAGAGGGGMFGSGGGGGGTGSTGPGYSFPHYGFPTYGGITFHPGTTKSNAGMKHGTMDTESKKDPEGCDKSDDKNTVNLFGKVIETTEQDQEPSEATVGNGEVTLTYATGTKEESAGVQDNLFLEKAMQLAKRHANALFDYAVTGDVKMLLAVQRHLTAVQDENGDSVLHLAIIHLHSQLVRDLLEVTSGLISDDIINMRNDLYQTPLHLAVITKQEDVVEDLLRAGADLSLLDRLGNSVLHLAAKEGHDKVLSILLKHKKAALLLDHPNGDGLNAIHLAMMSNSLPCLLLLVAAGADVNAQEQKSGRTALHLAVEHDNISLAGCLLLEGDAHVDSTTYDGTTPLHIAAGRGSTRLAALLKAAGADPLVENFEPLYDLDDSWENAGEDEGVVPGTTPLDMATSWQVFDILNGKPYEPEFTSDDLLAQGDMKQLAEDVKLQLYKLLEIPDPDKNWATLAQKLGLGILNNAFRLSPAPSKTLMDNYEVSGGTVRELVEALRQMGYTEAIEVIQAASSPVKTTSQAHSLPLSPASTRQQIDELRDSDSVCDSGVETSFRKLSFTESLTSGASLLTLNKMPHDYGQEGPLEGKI
T2 sequence (Q00653 whole entry, looked up): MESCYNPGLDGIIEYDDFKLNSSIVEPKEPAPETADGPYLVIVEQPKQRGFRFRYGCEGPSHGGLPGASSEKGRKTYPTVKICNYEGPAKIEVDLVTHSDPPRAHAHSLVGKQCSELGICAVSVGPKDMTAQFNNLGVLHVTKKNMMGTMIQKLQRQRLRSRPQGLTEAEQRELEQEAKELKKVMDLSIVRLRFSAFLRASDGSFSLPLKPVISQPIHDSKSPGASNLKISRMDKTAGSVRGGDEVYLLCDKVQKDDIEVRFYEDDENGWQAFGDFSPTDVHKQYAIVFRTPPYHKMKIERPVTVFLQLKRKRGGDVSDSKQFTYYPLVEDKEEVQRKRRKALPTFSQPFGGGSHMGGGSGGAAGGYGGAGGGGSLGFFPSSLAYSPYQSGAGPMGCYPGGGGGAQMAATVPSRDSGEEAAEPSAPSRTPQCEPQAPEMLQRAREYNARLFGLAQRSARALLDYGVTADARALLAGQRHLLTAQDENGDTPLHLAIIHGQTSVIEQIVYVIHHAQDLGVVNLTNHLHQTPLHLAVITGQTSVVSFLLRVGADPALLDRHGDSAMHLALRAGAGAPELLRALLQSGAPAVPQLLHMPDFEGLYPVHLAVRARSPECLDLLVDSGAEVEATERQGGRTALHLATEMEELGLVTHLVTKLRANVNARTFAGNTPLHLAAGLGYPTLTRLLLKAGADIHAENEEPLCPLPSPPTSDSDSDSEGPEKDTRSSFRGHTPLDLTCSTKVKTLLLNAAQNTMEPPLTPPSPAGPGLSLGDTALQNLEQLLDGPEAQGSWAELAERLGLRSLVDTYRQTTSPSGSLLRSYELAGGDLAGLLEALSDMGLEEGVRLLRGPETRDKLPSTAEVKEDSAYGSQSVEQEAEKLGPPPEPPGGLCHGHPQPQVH
T2 sequence (Q04206 whole entry, looked up): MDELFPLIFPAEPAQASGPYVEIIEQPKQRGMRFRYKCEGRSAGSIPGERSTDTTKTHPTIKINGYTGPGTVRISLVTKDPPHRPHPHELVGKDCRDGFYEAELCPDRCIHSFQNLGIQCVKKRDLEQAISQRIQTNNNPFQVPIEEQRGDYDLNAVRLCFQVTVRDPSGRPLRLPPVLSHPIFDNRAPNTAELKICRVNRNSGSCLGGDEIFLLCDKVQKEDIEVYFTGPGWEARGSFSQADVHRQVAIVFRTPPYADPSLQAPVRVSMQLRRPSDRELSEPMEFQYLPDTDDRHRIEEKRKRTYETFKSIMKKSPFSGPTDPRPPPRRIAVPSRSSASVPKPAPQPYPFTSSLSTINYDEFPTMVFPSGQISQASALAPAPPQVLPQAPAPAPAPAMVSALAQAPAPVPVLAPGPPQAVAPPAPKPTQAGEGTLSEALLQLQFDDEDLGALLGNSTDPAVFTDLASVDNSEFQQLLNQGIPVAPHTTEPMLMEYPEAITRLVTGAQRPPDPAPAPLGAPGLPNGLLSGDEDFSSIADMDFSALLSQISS
Transcription factor p65 (Mus musculus), sequence (Q04207 whole entry): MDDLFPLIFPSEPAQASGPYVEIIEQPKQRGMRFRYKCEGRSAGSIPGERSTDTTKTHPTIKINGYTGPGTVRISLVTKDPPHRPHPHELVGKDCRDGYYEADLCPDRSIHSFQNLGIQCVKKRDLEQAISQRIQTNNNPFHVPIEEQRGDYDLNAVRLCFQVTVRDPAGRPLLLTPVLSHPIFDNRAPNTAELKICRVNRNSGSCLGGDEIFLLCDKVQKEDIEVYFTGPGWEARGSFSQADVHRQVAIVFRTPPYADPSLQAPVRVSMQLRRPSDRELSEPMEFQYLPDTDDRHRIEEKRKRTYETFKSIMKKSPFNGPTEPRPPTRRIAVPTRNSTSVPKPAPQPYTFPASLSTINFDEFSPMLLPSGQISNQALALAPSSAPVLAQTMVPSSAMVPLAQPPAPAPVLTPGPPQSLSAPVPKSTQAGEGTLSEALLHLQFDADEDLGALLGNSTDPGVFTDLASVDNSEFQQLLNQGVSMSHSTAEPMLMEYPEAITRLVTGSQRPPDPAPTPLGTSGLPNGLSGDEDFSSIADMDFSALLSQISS
RAC-alpha serine/threonine-protein kinase (Mus musculus), sequence (P31750 whole entry): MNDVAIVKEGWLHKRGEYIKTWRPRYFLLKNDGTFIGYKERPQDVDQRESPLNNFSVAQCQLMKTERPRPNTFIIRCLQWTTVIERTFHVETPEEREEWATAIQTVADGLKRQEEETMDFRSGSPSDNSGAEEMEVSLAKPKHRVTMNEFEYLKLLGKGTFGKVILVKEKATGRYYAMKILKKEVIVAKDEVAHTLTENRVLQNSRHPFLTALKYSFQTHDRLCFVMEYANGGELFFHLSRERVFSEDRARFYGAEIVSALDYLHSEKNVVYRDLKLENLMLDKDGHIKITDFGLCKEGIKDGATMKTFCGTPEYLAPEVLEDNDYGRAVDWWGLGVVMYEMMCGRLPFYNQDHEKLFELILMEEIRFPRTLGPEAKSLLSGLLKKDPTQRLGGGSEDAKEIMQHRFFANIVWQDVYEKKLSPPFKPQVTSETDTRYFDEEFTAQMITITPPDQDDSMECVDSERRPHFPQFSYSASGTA

Consider `COc1ccc(-c2coc3cc(O)ccc3c2=O)cc1` [FORMONONETIN], for which the inhibition entry in the data set on BMMC [1], with BMMC [4], in the data set on BMMC [7], in the data set on BMMC [9], in the data set with BMMC [11] and with BMMC [13] was “Dose-dependent effect” each time. The inhibition result (with BMMC [15]; in the data set on BMMC [17]; in data set [21]; in data set [23]; in data set [24]; in data set [25]) was “Dose-dependent effect” in each case. The inhibition result in data set [26], in data set [28] and in data set [29] was “Dose-dependent effect” each time. For the same compound, the “fold change (FC)” value in [2] was 1.3; in [5], 1.5; in the data set with Osteoblast, 1.2; in [20], 1.3. Further, the Activity result in data set [3] is “Non-toxic”. The “inhibition (INH)” value in [6] is 27.1%; in data set [8], 25.1%; in data set [10] it was 9.2%; in [12], 27.4%; in [14] it was 7.1%; in data set [16] it was 23.1%. Further, the inhibition result in [18], in [19], in data set [22] and in data set [27] was “Active” in each case.
As for `Oc1c2ccccc2c2c3c(cccc13)N=N2`, the inhibition result (in [30]; in data set [31]; in data set [32]; in the data set on BMMC [33]) was “Active” throughout.
